Laboratory results from ChEMBL document CHEMBL3124843, “Synthesis, cytostatic, antimicrobial, and anti-HCV activity of 6-substituted 7-(het)aryl-7-deazapurine ribonucleosides” (J Med Chem, 2014).
The source made the active and inactive calls. No rule for the calls is given here.

Legend:
Candida albicans = assay: Antifungal activity against Candida albicans after 48 hrs; format: functional, organism-based
[1] = Cytotoxicity against human HuH7 cells infected with Hepatitis C virus subtype 1b; format: cell-based, Huh-7
CCRF-CEM = assay: Cytostatic activity against human CCRF-CEM cells after 72 hrs by MTT assay; format: functional, cell-based
Summary of the method: (§1)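 IC50 is the concentration that cuts cell growth by 50%, read by quantitative metabolic MTT staining after a 3-day treatment. The resistant sublines were made by raising the concentration of the cytotoxic drug step by step. CEM-DNR-bulk (daunorubicin-selected) stably overexpresses mrp-1. K562-TAX (paclitaxel-selected) expresses only mdr-1. HCT116p53−/− carries null p53 alleles. BJ and MRC-5 are nonmalignant fibroblasts.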

K562 [2] = assay: Cytostatic activity against paclitaxel-resistant human K562 cells after 72 hrs by MTT assay; format: functional, cell-based; conditions: K562, 72 h; summary of the method: as §1
Staphylococcus aureus [3] = assay: Antibacterial activity against methicillin-resistant Staphylococcus aureus MRSA 4591 after 24 hrs; format: functional, organism-based
Hepatitis C virus [4] = assay: Antiviral activity against Hepatitis C virus subtype 2a infected in human HuH7 cells; format: functional, organism-based, Hepacivirus hominis; conditions: genotype 2a, Huh-7
K562 [5] = assay: Cytostatic activity against human K562 cells after 72 hrs by MTT assay; format: functional, cell-based; conditions: K562, 72 h; summary of the method: as §1
[6] = tested on: Staphylococcus haemolyticus; assay: Antibacterial activity against methicillin-resistant Staphylococcus haemolyticus A/16568 after 24 hrs; format: functional, organism-based
Pichia kudriavzevii = assay: Antifungal activity against Candida crusei after 48 hrs; format: functional, organism-based
Hepatitis C virus [7] = assay: Antiviral activity against Hepatitis C virus subtype 1b infected in human HuH7 cells; format: functional, organism-based, Hepacivirus hominis; conditions: genotype 1b, Huh-7
Candida parapsilosis = assay: Antifungal activity against Candida parapsilosis after 48 hrs; format: functional, organism-based
Escherichia coli [8] = assay: Antibacterial activity against Escherichia coli CCM 3954 after 24 hrs; format: functional, organism-based
HepG2 = assay: Antiproliferative activity against human HepG2 cells after 72 hrs by XTT assay; format: functional, cell-based; conditions: HepG2, 72 h
[9] = Cytotoxicity against human HuH7 cells infected with Hepatitis C virus subtype 2a; format: cell-based, Huh-7
Staphylococcus aureus [10] = assay: Antibacterial activity against Staphylococcus aureus CCM 3953 after 24 hrs; format: functional, organism-based
HL-60 = assay: Antiproliferative activity against human HL60 cells after 72 hrs by XTT assay; format: functional, cell-based; conditions: HL-60, 72 h
Summary of the method: (§2)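 Antiproliferative test on HL-60 promyelocytic leukemia and HeLa S3 cervical carcinoma cells growing in liquid suspension.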

BJ = assay: Cytostatic activity against human BJ cells after 72 hrs by MTT assay; format: ADME, cell-based; summary of the method: as §1
HCT-116 [11] = assay: Cytostatic activity against p53-deficient human HCT116 cells after 72 hrs by MTT assay; format: functional, cell-based; conditions: HCT-116, 72 h; summary of the method: as §1
Pseudomonas aeruginosa [12] = assay: Antibacterial activity against Pseudomonas aeruginosa CCM 3955 after 24 hrs; format: functional, organism-based
HCT-116 [13] = assay: Cytostatic activity against human HCT116 cells after 72 hrs by MTT assay; format: functional, cell-based; conditions: HCT-116, 72 h; summary of the method: as §1
Pseudomonas aeruginosa [14] = assay: Antibacterial activity against multi-resistant Pseudomonas aeruginosa A/16575 after 24 hrs; format: functional, organism-based
Escherichia coli [15] = assay: Antibacterial activity against multi-resistant Escherichia coli C/16702 after 24 hrs; format: functional, organism-based
MRC5 = assay: Cytostatic activity against human MRC5 cells after 72 hrs by MTT assay; format: ADME, cell-based; conditions: MRC5, 72 h; summary of the method: as §1
[16] = Cytostatic activity against human CEM-DNR-bulk cells after 72 hrs by MTT assay; format: functional, cell-based; summary of the method: as §1
A549 = assay: Cytostatic activity against human A549 cells after 72 hrs by MTT assay; format: functional, cell-based; conditions: A549, 72 h; summary of the method: as §1
[17] = Antiproliferative activity against human HeLaS3 cells after 72 hrs by XTT assay; format: functional, cell-based; conditions: HeLa S3, 72 h; summary of the method: as §2
Enterococcus faecalis = assay: Antibacterial activity against Enterococcus faecalis CCM 4224 after 24 hrs; format: functional, organism-based
Candida tropicalis = assay: Antifungal activity against Candida tropicalis after 48 hrs; format: functional, organism-based

Row | SMILES | Activity (Candida albicans) | CC50 [1] [µM] | IC50 (CCRF-CEM) [µM] | IC50 (K562 [2]) [µM] | Activity (Staphylococcus aureus [3]) | EC50 (Hepatitis C virus [4]) [µM] | IC50 (K562 [5]) [µM] | Activity [6] | Activity (Pichia kudriavzevii) | EC50 (Hepatitis C virus [7]) [µM] | Activity (Candida parapsilosis) | Activity (Escherichia coli [8]) | IC50 (HepG2) [µM] | CC50 [9] [µM] | Activity (Staphylococcus aureus [10]) | IC50 (HL-60) [µM] | IC50 (BJ) [µM] | IC50 (HCT-116 [11]) [µM] | Activity (Pseudomonas aeruginosa [12]) | IC50 (HCT-116 [13]) [µM] | also measured
1 | Nc1nc(N)c2c(-c3ccccc3)cn([C@@H]3O[C@H](CO)[C@@H](O)[C@H]3O)c2n1 | inactive | > 44 | > 20 | > 20 | inactive | > 44 | > 20 | inactive | inactive | > 44 | inactive | inactive | > 20 | > 44 | inactive | > 15 | > 100 | > 20 | inactive | > 20 | Activity (Pseudomonas aeruginosa [14]): inactive; Activity (Escherichia coli [15]): inactive; IC50 (MRC5): > 100 µM; IC50 [16]: > 20 µM; IC50 (A549): > 20 µM; IC50 [17]: > 20 µM; Activity (Enterococcus faecalis): inactive; Activity (Candida tropicalis): inactive
2 | CSc1ncnc2c1c(-c1ccccc1)cn2[C@@H]1O[C@H](CO)[C@@H](O)[C@H]1O | inactive | > 44 | > 20 | > 20 | inactive | > 44 | > 20 | inactive | inactive | 23.3 | inactive | inactive | > 20 | > 44 | inactive | > 20 | > 100 | > 20 | inactive | > 20 | Activity (Pseudomonas aeruginosa [14]): inactive; Activity (Escherichia coli [15]): inactive; IC50 (MRC5): > 100 µM; IC50 [16]: > 20 µM; IC50 (A549): > 20 µM; IC50 [17]: > 20 µM; Activity (Enterococcus faecalis): inactive; Activity (Candida tropicalis): inactive
3 | CSc1ncnc2c1c(-c1cccs1)cn2[C@@H]1O[C@H](CO)[C@@H](O)[C@H]1O | inactive | > 44 | > 20 | > 20 | inactive | > 44 | 11.6 | inactive | inactive | 5.42 | inactive | inactive | > 20 | > 44 | inactive | 1.13 | 96.9 | > 20 | inactive | > 20 | Activity (Pseudomonas aeruginosa [14]): inactive; Activity (Escherichia coli [15]): inactive; IC50 (MRC5): > 100 µM; IC50 [16]: > 20 µM; IC50 (A549): > 20 µM; IC50 [17]: 1.96 µM; Activity (Enterococcus faecalis): inactive; Activity (Candida tropicalis): inactive
4 | Nc1nc2c(c(-c3ccoc3)cn2[C@@H]2O[C@H](CO)[C@@H](O)[C@H]2O)c(=O)[nH]1 | inactive | > 44 | 17.9 | 12.5 | inactive | 40.7 | 19.6 | inactive | inactive | 25.7 | inactive | inactive | > 20 | > 44 | inactive | > 15 | 21.5 | 17.6 | inactive | 14.2 | Activity (Pseudomonas aeruginosa [14]): inactive; Activity (Escherichia coli [15]): inactive; IC50 (MRC5): 86.1 µM; IC50 [16]: 15 µM; IC50 (A549): > 20 µM; IC50 [17]: 10.7 µM; Activity (Enterococcus faecalis): inactive; Activity (Candida tropicalis): inactive
5 | Nc1nc2c(c(-c3ccccc3)cn2[C@@H]2O[C@H](CO)[C@@H](O)[C@H]2O)c(=O)[nH]1 | inactive | > 44 | > 100 | > 20 | inactive | > 44 | > 20 | inactive | inactive | > 44 | inactive | inactive | > 20 | > 44 | inactive | > 20 | > 100 | > 20 | inactive | > 20 | Activity (Pseudomonas aeruginosa [14]): inactive; Activity (Escherichia coli [15]): inactive; IC50 (MRC5): > 100 µM; IC50 [16]: > 20 µM; IC50 (A549): > 100 µM; IC50 [17]: > 20 µM; Activity (Enterococcus faecalis): inactive; Activity (Candida tropicalis): inactive
6 | Cc1nc(N)c2c(-c3cccs3)cn([C@@H]3O[C@H](CO)[C@@H](O)[C@H]3O)c2n1 | inactive | > 44 | > 20 | > 20 | inactive | > 44 | > 20 | inactive | inactive | > 44 | inactive | inactive | > 20 | > 44 | inactive | > 20 | > 100 | > 20 | inactive | > 20 | Activity (Pseudomonas aeruginosa [14]): inactive; Activity (Escherichia coli [15]): inactive; IC50 (MRC5): > 100 µM; IC50 [16]: > 20 µM; IC50 (A549): > 20 µM; IC50 [17]: > 20 µM; Activity (Enterococcus faecalis): inactive; Activity (Candida tropicalis): inactive
7 | Cc1ncnc2c1c(Br)cn2[C@@H]1O[C@H](CO)[C@@H](O)[C@H]1O | inactive | 35.6 | 15 | 15.8 | inactive | 20.7 | > 20 | inactive | inactive | 12 | inactive | inactive | 5.55 | 28.2 | inactive | 7.24 | > 100 | 19.6 | inactive | 15.7 | Activity (Pseudomonas aeruginosa [14]): inactive; Activity (Escherichia coli [15]): inactive; IC50 (MRC5): 24.4 µM; IC50 [16]: > 20 µM; IC50 (A549): > 20 µM; IC50 [17]: 13.8 µM; Activity (Enterococcus faecalis): inactive; Activity (Candida tropicalis): inactive
8 | Cc1ncnc2c1c(-c1ccoc1)cn2[C@@H]1O[C@H](CO)[C@@H](O)[C@H]1O | inactive | > 44 | > 20 | > 20 | inactive | > 44 | > 20 | inactive | inactive | 4.43 | inactive | inactive | 5.32 | > 44 | inactive | > 15 | 89.2 | > 20 | inactive | > 20 | Activity (Pseudomonas aeruginosa [14]): inactive; Activity (Escherichia coli [15]): inactive; IC50 (MRC5): 98.3 µM; IC50 [16]: > 20 µM; IC50 (A549): > 20 µM; IC50 [17]: > 20 µM; Activity (Enterococcus faecalis): inactive; Activity (Candida tropicalis): inactive
9 | C#Cc1cn([C@@H]2O[C@H](CO)[C@@H](O)[C@H]2O)c2ncnc(C)c12 | inactive | > 44 | 5.6 | 0.11 | inactive | 21.6 | 6.92 | inactive | inactive | 0.23 | inactive | inactive | 0.29 | > 44 | inactive | 1.11 | 0.05 | > 20 | inactive | > 20 | Activity (Pseudomonas aeruginosa [14]): inactive; Activity (Escherichia coli [15]): inactive; IC50 (MRC5): 1.44 µM; IC50 [16]: 0.16 µM; IC50 (A549): 19.2 µM; IC50 [17]: 14.7 µM; Activity (Enterococcus faecalis): inactive; Activity (Candida tropicalis): inactive
